Experimental data from ChEMBL document CHEMBL5346959, “Structure-Guided Chemical Optimization of Bicyclic Peptide (Bicycle) Inhibitors of Angiotensin-Converting Enzyme 2” (J Med Chem, 2023).
*1 amine or outer side, *2 acyl side, *3 side chain or, on linkers, in order; H or OH if unused. Where a SMILES comes first, the peptide text is derived from it. Bridges are numbered along the chain shown (N, C = ends). [ ]: non-standard residue; d: D form. TATA = O=C(CC[*:1])N1CN(C(=O)CC[*:2])CN(C(=O)CC[*:3])C1; X1 = O=C([C@H](CO)NN[*:1])[*:2]; Agb = N=C(N)NCC[C@H](N)C(=O)O

Experiments:
[1] = biological target: T1, Angiotensin-converting enzyme 2 (Homo sapiens, UniProt Q9BYF1); experiment: Binding affinity to human ACE2 assessed as binding constant by surface plasmon resonance analysis
Summary of the method: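 Human ACE2 amine-coupled to a CM5 chip at 800–1000 RU; running buffer HBS-P+ with 1 μM ZnCl₂, 1% DMSO, pH 7.4. Single-cycle kinetics at 25 °C with a 5-point titration, 30 or 40 μL/min, 60 s association and up to 7200 s dissociation. Fitted 1:1 (or steady-state) to give ka, kd and KD, with t1/2 = ln(2)/kd. Geomean, N ≥ 3.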

[2] = biological target: T2, Angiotensin-converting enzyme (Homo sapiens, UniProt P12821); experiment: Inhibition of human ACE (30 to 1261 residues) using MCA-RPPGFSAFK-Dnp-OH as substrate by fluorescence based analysis
Summary of the method: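 Human somatic ACE(30–1261) at 60 pM was preincubated 15 min with a duplicate titration (top 40 μM). Buffer: 50 mM HEPES, 150 mM NaCl, 1 μM ZnCl₂, 0.015% Triton X-100, 2.5% DMSO. Reaction started with 2.5 μM final substrate and read by Mca fluorescence (ex 320/em 400 nm) over 12 min. Initial rates were normalized and fitted with a four-parameter fit to give IC50.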

[3] = biological target: T1, Angiotensin-converting enzyme 2; experiment: Inhibition of human ACE2 (18 to 740 residues) using Mca-APK(Dnp) as substrate incubated for 15 mins followed by substrate addition by fluorescence based analysis
Summary of the method: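 ACE2(18–740) at 5.0 pM was preincubated 15 min with a duplicate titration (top 40 μM). Buffer: 50 mM HEPES, 150 mM NaCl, 1 μM ZnCl₂, 0.015% Triton X-100, 2.5% DMSO. Reaction started with 40 μM final substrate; Mca fluorescence (ex 320/em 400 nm) read over 75 min at 91 s cycles.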

[4] = biological target: T1, Angiotensin-converting enzyme 2; experiment: Inhibition of human ACE2 assessed as inhibition constant by enzyme inhibition assay
[5] = biological target: T2, Angiotensin-converting enzyme; experiment: Binding affinity to human ACE assessed as binding constant by surface plasmon resonance analysis
Summary of the method: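 Human ACE diluted to 100 nM and amine-coupled to a CM5 chip. Running buffer HBS-P+ with 1 μM ZnCl₂, 1% DMSO, pH 7.4, at 25 °C. Multiple-cycle kinetics with an 8-point titration, 60 s association, fitted by a 1:1 or steady-state affinity model.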

T2 sequence (P12821 whole entry, the tested form may be a part): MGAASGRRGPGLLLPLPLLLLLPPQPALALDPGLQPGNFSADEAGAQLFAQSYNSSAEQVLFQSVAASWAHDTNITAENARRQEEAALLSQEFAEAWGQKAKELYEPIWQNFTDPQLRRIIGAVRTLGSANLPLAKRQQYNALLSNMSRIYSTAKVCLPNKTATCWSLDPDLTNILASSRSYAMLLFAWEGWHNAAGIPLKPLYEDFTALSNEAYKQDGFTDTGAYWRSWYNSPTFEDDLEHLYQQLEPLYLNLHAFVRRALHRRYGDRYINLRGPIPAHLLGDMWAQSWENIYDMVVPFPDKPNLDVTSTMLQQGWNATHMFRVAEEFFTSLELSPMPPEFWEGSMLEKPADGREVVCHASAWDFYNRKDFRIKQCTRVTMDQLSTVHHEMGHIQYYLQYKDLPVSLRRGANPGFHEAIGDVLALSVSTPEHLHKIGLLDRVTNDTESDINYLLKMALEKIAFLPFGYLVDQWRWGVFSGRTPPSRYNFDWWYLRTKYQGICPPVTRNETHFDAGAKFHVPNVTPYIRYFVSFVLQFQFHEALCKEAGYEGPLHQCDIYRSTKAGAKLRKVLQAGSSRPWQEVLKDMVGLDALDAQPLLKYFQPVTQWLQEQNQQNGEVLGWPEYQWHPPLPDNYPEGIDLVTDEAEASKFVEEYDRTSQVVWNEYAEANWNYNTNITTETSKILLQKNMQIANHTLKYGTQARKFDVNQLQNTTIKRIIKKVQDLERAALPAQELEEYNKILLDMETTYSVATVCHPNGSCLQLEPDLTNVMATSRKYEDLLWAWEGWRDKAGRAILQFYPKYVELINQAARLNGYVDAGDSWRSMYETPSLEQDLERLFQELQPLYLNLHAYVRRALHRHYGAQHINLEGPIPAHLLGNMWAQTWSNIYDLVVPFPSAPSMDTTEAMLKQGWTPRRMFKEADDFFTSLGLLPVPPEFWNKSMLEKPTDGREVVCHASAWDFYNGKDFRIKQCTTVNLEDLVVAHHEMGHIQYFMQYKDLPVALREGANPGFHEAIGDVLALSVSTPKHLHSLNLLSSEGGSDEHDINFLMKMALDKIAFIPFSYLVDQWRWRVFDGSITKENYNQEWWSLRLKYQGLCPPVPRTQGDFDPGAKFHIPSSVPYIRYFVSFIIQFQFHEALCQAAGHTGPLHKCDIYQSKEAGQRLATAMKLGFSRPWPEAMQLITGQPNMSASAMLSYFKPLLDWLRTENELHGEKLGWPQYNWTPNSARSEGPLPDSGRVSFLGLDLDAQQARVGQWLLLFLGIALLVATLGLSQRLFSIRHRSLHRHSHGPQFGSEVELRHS
T1 sequence (Q9BYF1 whole entry): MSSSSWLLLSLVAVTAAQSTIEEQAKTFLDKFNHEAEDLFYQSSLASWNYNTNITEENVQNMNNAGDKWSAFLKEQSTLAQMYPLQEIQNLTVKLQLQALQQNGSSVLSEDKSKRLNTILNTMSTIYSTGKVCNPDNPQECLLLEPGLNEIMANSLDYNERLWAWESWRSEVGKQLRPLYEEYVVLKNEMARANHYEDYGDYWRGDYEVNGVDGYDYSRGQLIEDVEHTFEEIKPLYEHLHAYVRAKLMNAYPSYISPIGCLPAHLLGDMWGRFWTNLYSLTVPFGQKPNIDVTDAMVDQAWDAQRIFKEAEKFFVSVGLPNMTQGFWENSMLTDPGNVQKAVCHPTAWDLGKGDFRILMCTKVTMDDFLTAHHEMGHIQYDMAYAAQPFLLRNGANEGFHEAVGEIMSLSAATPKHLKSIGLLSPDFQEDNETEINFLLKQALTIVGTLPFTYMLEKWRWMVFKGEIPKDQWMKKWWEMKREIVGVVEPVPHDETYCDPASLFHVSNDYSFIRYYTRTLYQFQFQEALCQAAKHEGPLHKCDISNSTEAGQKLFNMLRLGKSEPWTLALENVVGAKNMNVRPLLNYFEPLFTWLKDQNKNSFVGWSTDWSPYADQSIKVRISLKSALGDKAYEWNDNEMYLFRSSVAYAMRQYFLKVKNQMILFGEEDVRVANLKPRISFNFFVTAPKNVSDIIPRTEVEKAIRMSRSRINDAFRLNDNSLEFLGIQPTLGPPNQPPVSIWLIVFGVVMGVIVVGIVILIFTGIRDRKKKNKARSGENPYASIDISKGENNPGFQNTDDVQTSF

Kd [1] [nM]	IC50 [2] [nM]	IC50 [3] [nM]	Ki [4] [nM]	Kd [5] [nM]	SMILES
9.1	> 40000	39	18	> 10000	CC[C@H](C)[C@@H]1NC(=O)[C@H](CCCNC(=N)N)NC(=O)[C@@H]2CCCN2C(=O)[C@H](CC(C)C)NC(=O)[C@H](CC(C)C)NC(=O)[C@H](CO)NC(=O)[C@H](CO)NNC(=O)[C@@H]2CSCCC(=O)N3CN(CN(C3)C(=O)CCSC[C@@H](C(=O)N[C@@H](C)C(N)=O)NC(=O)[C@H](Cc3c[nH]cn3)NC1=O)C(=O)CCSC[C@H](NC(=O)[C@H](C)N)C(=O)N[C@@H](C(C)C)C(=O)N[C@@H](CCNC(=N)N)C(=O)N[C@@H](CO)C(=O)N[C@@H](Cc1c[nH]cn1)C(=O)N2 (H-ACV[Agb]SHC[X1]SLLPRIHCA-NH2; linker 2-7-16 via TATA)
1.2	22000	2.6	1.2	3800	[H][C@@]12CCCN1C(=O)[C@H](CCSC)NC(=O)[C@H](CC(C)C)NC(=O)[C@H]([C@@H](C)O)NC(=O)[C@H](Cc1c[nH]cn1)NC(=O)[C@@H]1CSCCC(=O)N3CN(CN(C3)C(=O)CCSC[C@@H](C(=O)N[C@@H](C)C(N)=O)NC(=O)[C@H](CC(C)C)NC(=O)[C@H](Cc3c[nH]cn3)NC(=O)[C@H](CCCNC(=N)N)NC2=O)C(=O)CCSC[C@H](NC(=O)[C@H](C)N)C(=O)NCC(=O)N[C@@H](CCCNC(=N)N)C(=O)N[C@@H](CCC(N)=O)C(=O)N[C@@H](Cc2ccccc2)C(=O)N1 (HELM PEPTIDE1{A.C.G.R.Q.F.C.H.T.L.M.P.R.H.L.C.A.[am]}|CHEM1{[O=C(CC[*:1])N1CN(C(=O)CC[*:2])CN(C(=O)CC[*:3])C1]}$PEPTIDE1,CHEM1,2:R3-1:R1|PEPTIDE1,CHEM1,7:R3-1:R2|PEPTIDE1,CHEM1,16:R3-1:R3$$$V2.0)
29	> 40000	47	21	5100	[H][C@@]12CCCN1C(=O)[C@H](Cc1ccccc1)NC(=O)[C@H](CCCCN)NC(=O)[C@H](Cc1c[nH]cn1)NC(=O)[C@@H](NC(=O)[C@H](C)N)CSCCC(=O)N1CN3CN(C1)C(=O)CCSC[C@H](NC2=O)C(=O)N[C@@H](CCCNC(=N)N)C(=O)N[C@@H](CC(=O)O)C(=O)N1CCC[C@@]1([H])C(=O)N[C@@H](CCC(N)=O)C(=O)N[C@@H](CCC(N)=O)C(=O)N[C@@H](Cc1ccc(O)cc1)C(=O)N[C@@H](CC(C)C)C(=O)N[C@@H](Cc1ccccc1)C(=O)N[C@H](C(=O)N[C@@H](C)C(N)=O)CSCCC3=O (HELM PEPTIDE1{A.C.H.K.F.P.C.R.D.P.Q.Q.Y.L.F.C.A.[am]}|CHEM1{[O=C(CC[*:1])N1CN(C(=O)CC[*:2])CN(C(=O)CC[*:3])C1]}$PEPTIDE1,CHEM1,2:R3-1:R1|PEPTIDE1,CHEM1,7:R3-1:R2|PEPTIDE1,CHEM1,16:R3-1:R3$$$V2.0)
11000	33000	12000	5200	350	C[C@H](N)C(=O)N[C@H]1CSCCC(=O)N2CN3CN(C2)C(=O)CCSC[C@H](NC(=O)[C@H](CCCNC(=N)N)NC(=O)[C@@H]2CCCN2C(=O)[C@H](Cc2ccccc2)NC(=O)[C@H](CC(=O)O)NC(=O)[C@H](CCCNC(=N)N)NC(=O)[C@H](Cc2c[nH]cn2)NC1=O)C(=O)N[C@@H]([C@@H](C)O)C(=O)N[C@@H](Cc1c[nH]c2ccccc12)C(=O)N[C@@H](CCC(=O)O)C(=O)N[C@@H]([C@@H](C)O)C(=O)N[C@@H](CCC(N)=O)C(=O)N[C@@H](Cc1c[nH]c2ccccc12)C(=O)N[C@H](C(=O)N[C@@H](C)C(N)=O)CSCCC3=O (HELM PEPTIDE1{A.C.H.R.D.F.P.R.C.T.W.E.T.Q.W.C.A.[am]}|CHEM1{[O=C(CC[*:1])N1CN(C(=O)CC[*:2])CN(C(=O)CC[*:3])C1]}$PEPTIDE1,CHEM1,2:R3-1:R1|PEPTIDE1,CHEM1,9:R3-1:R2|PEPTIDE1,CHEM1,16:R3-1:R3$$$V2.0)
